Calls of active or inactive are those of the source. The rule behind the calls is not given here.
Legend:
SH-SY5Y [1] = experiment: Antioxidant activity in human SH-SY5Y cells assessed as decrease of tert-butyl hydroperoxide-induced ROS production at 20 uM after 24 hrs using DCFH-DA by fluorescence assay; format: functional, cell-based
Method in brief: (§1)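 SH-SY5Y grown in DMEM with 10% supplement at 37 °C, 5% CO2, seeded 3 × 10^4 cells/well. After 24 h, compounds were added (2.5 µM; reference antioxidants at 20 µM). Cells were loaded with 5 µM DCFH-DA in PBS for 30 min at 37 °C, washed, then exposed to 0.1 mM t-BuOOH for 30 min. Fluorescence read at ex 485/em 535 nm, expressed as % of untreated control.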

SH-SY5Y [2] = experiment: Cytotoxicity against human SH-SY5Y cells assessed as cell viability at 2.5 uM; format: cell-based
Method in brief: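 SH-SY5Y cells seeded at 3 × 10^4 per well, 24 h later exposed to 2.5 µM compound (final 0.05% DMSO) or vehicle for 24 h, then assessed for markers of cell death.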

[3] = Inhibition of self-mediated amyloid beta (1 to 42) aggregation after 48 hrs by thioflavin T fluorescence assay
Method in brief: (§2)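 Aβ1–42 (final 20 µM) incubated in 10 mM phosphate pH 7.4 at 37 °C for 48 h with or without compound (2, 5, 10, 20, 50 µM). Samples diluted into 50 mM glycine–NaOH pH 8.5 with 5 µM ThT, read at ex 450/em 485 nm. Inhibition % = (1 − IFi/IFc) × 100; mean ± SD from at least two independent measurements.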

[4] = Inhibition of self-mediated amyloid beta (1 to 42) aggregation at 50 uM after 48 hrs by thioflavin T fluorescence assay relative to control; method in brief: as §2
[5] = Inhibition of amyloid beta (1 to 42) aggregation assessed as decrease of beta-sheet structure formation at 10 uM after 32 hrs by CD spectroscopy assay
Method in brief: (§3)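 Aβ1–42 (20 µM) incubated at 37 °C with or without 10 µM compound in 10 mM sodium phosphate pH 7.4. At 0, 6, 12 and 32 h, far-UV CD spectra recorded at 25 °C from 190 to 260 nm in a 1 mm quartz cell (bandwidth 0.5 nm, scan 10 nm/min).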

[6] = Inhibition of amyloid beta (1 to 42) aggregation assessed as stabilization of […] structure at 10 uM after 32 hrs by CD spectroscopy assay; method in brief: as §3
[7] = Inhibition of amyloid beta (1 to 42) fibril formation assessed as less thin and short fibrils at 20 to 40 uM after 12 hrs by transmission electron microscopic analysis
Method in brief: (§4)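 Aβ1–42 (40 µM) aggregated with or without 20 µM compound and sampled at 0, 12 and 32 h. Samples applied to grids, washed with water, negatively stained for 1 min with 2% uranyl acetate, blotted and examined by transmission EM.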

[8] = Inhibition of amyloid beta (1 to 42) fibril formation assessed as few short fibrils and many breakage points in fibrils at 20 to 40 uM after 32 hrs by transmission electron microscopic analysis; method in brief: as §4
[9] = Antioxidant activity assessed as trolox equivalent of APPH-induced radical scavenging activity at 0.625 to 2.5 uM by ORAC fluorescence assay; format: functional
Method in brief: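 AAPH (40 mM) peroxyl-radical decay of fluorescein (140 nM working solution) in 75 mM potassium phosphate pH 7.4; compounds from DMSO stocks tested at final 2.5, 1.25 and 0.625 µM. Each mixture in four replicates, at least four independent runs. Curves normalized to blank, net AUC computed, values expressed as Trolox equivalents from a Trolox standard curve.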

SH-SY5Y [10] = experiment: Antioxidant activity in human SH-SY5Y cells assessed as decrease of tert-butyl hydroperoxide-induced ROS production at 2.5 uM after 24 hrs using DCFH-DA by fluorescence assay; format: functional, cell-based; method in brief: as §1
[11] = Metal chelating activity of the compound assessed as formation of copper complex at 20 uM by UV-vis spectrometry; format: functional
Method in brief: (§5)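 UV spectra recorded for 20 µM compound alone or with 20 µM ZnSO4, CuSO4 or FeSO4.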

[12] = Metal chelating activity of the compound assessed as formation of iron complex at 20 uM by UV-vis spectrometry; format: functional; method in brief: as §5
[13] = Metal chelating activity of the compound assessed as formation of zinc complex at 20 uM by UV-vis spectrometry; format: functional; method in brief: as §5
[14] = Metal chelating activity of the compound assessed as formation of copper complex at 20 uM by molar ratio method; format: functional
Method in brief: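 Molar ratio method: compound solutions titrated with increasing CuSO4 or FeSO4; spectra obtained by subtracting CuSO4 and compound at matching concentrations, monitoring the band at 493 nm.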

[15] = Inhibition of copper-induced amyloid beta (1 to 42) aggregation in HEPES buffer at pH 6.6 after 45 mins by thioflavin T fluorescence assay
Method in brief: (§6)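 Aβ1–42 (20 µM) co-incubated with 40 µM Cu2+ or Fe2+ (HEPES pH 6.6) or Zn2+ (HEPES pH 7.4), with 150 µM NaCl, with or without 40 µM compound or clioquinol, at 37 °C for 45 min. Samples diluted into 50 mM glycine–NaOH pH 8.5 with 5 µM ThT; fluorescence read at ex 450/em 485 nm.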

[16] = Inhibition of iron-induced amyloid beta (1 to 42) aggregation in HEPES buffer at pH 6.6 after 45 mins by thioflavin T fluorescence assay; method in brief: as §6
[17] = Inhibition of zinc-induced amyloid beta (1 to 42) aggregation in HEPES buffer at pH 7.4 after 45 mins by thioflavin T fluorescence assay; method in brief: as §6

| SMILES | IC50 [3] [µM] | inhibition [4] [%] | Activity (SH-SY5Y [2]) | Ratio [9] | further results |
| --- | --- | --- | --- | --- | --- |
| CC(=O)N[C@@H](CS)C(=O)O |  |  |  |  | Activity (SH-SY5Y [1]): inactive |
| Cc1c(C)c2c(c(C)c1O)CCC(C)(C(=O)O)O2 (configuration not stated) |  |  |  |  | Activity (SH-SY5Y [1]): Active |
| CN1CCN(c2ccc(/C=C/c3cccc(/C=C/c4ccc(N5CCN(C)CC5)cc4)c3)cc2)CC1 | > 50 | 42.1 | Non-toxic | 1.2 |  |
| Oc1c(I)cc(Cl)c2cccnc12 |  |  |  |  | inhibition [15]: Active; inhibition [16]: Active |
| CN1CCN(c2ccc(/C=C/C(=O)c3cccc(C(=O)/C=C/c4ccc(N5CCN(C)CC5)cc4)c3)cc2)CC1 | 37.8 | 52.8 | Non-toxic | 1.3 |  |
| O=C1/C(=C/c2ccc(N3CCCCC3)cc2)CNC/C1=C\c1ccc(N2CCCCC2)cc1 | 17.2 | 64.5 | Non-toxic | 2.4 |  |
| CN1CCN(c2ccc(/C=C3\CN(C)C/C(=C\c4ccc(N5CCN(C)CC5)cc4)C3=O)cc2)CC1 | 17.6 | 65.1 | Non-toxic | 4.7 |  |

Second part, led by results:

| IC50 [3] [µM] | inhibition [4] [%] | SMILES | Activity (SH-SY5Y [2]) | Ratio [9] | further results |
| --- | --- | --- | --- | --- | --- |
| 2.5 | 90.2 | CN1CCN(c2ccc(/C=C3\CNC/C(=C\c4ccc(N5CCN(C)CC5)cc4)C3=O)cc2)CC1 | Non-toxic | 5.8 | inhibition [5]: Active; inhibition [6]: Active; inhibition [7]: Active; inhibition [8]: Active; Activity (SH-SY5Y [10]): Active; Activity [11]: Active; Activity [12]: Active; Activity [13]: inactive; Activity [14]: Active; inhibition [15]: Active; inhibition [16]: Active; inhibition [17]: Active |
| 12.1 | 71.3 | COc1cc(/C=C/C(=O)CC(=O)/C=C/c2ccc(O)c(OC)c2)ccc1O [CURCUMIN] |  | 2.5 | Activity (SH-SY5Y [1]): Active |
| > 50 | 24 | CN1CCN(c2ccc(/C=C/c3cccc(/C=C/c4ccc(N5CCN(C)CC5)cc4)n3)cc2)CC1 | Non-toxic | 1.1 |  |
| 6 | 73.1 | CN1CCN(c2ccc(/C=C3\CCC/C(=C\c4ccc(N5CCN(C)CC5)cc4)C3=O)cc2)CC1 | Non-toxic | 2.6 | Activity (SH-SY5Y [10]): Active |
| > 50 | 35.8 | CN1CCN(c2ccc(/C=C/C(=O)c3ccc(C(=O)/C=C/c4ccc(N5CCN(C)CC5)cc4)cc3)cc2)CC1 | Non-toxic | 1.1 |  |
| 12.6 | 67.2 | CN1CCN(c2ccc(/C=C3\CC/C(=C\c4ccc(N5CCN(C)CC5)cc4)C3=O)cc2)CC1 | Non-toxic | 1.7 | Activity (SH-SY5Y [10]): Active |
| 9.2 | 77.8 | CN1CCN(c2ccc(/C=C/C(=O)CC(=O)/C=C/c3ccc(N4CCN(C)CC4)cc3)cc2)CC1 | Non-toxic | 1.9 |  |
| 21.5 | 68.6 | CN1CCN(c2ccc(/C=C/C(=O)/C=C/c3ccc(N4CCN(C)CC4)cc3)cc2)CC1 | Non-toxic | 3.2 | Activity (SH-SY5Y [10]): Active |

From ChEMBL document CHEMBL1817547, “Design, synthesis, and biological evaluation of curcumin analogues as multifunctional agents for the treatment of Alzheimer's disease” (Bioorg Med Chem, 2011)
